# Measured values from different studies.
# Protocols differ between the studies behind these lines.
# Target: Ephrin type-A receptor 3 (EPHA3, Homo sapiens, UniProt P29320)
# Residues used in one study (P29320 21-983): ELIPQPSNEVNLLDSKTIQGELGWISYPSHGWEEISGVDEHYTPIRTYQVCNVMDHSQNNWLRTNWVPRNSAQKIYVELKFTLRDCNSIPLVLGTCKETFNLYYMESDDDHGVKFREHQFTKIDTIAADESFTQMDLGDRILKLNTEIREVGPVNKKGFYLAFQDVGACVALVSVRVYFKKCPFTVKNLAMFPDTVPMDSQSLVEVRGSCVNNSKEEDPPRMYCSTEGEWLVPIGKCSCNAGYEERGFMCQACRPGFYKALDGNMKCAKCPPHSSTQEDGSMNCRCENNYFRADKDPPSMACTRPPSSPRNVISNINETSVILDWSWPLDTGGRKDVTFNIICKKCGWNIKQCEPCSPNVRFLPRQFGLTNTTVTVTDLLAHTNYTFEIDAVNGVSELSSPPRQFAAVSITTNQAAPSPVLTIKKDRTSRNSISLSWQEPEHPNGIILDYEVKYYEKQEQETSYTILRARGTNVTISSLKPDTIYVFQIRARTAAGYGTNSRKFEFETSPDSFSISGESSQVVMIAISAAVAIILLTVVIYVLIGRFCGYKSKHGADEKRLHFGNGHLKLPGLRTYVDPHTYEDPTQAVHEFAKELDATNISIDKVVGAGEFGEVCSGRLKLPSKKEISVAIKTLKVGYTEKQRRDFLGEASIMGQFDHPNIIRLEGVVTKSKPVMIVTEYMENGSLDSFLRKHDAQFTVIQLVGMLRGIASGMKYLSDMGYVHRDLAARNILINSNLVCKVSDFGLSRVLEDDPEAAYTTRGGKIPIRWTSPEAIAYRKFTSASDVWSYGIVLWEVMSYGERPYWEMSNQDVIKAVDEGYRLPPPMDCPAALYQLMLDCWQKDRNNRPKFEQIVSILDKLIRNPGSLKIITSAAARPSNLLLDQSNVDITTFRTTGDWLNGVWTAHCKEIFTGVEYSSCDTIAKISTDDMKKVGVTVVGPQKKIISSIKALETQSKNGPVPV
Compound,assay,conditions,measurement,value
Cc1ccc(Nc2nccc(N(C)c3ccc4c(C)n(C)nc4c3)n2)cc1S(N)(=O)=O,"enzyme activity, inhibitor",0.3 µM,inhibition,2%
CCOC(=O)c1cc2cc(-c3cc(C(=O)NCc4ccc(C(=O)O)cc4)nn3C)ccc2[nH]1,"cell-free assay, competition with immobilised ligand",0.1 µM,remaining binding,100%
Cc1ccc(C(=O)Nc2ccc(CN3CCN(C)CC3)c(C(F)(F)F)c2)cc1C#Cc1cnc2cccnn12,cell-free assay,23.5 nM,remaining signal,7.3%
CCc1ccccc1C(=O)Nc1n[nH]c2c(C)c(F)c(C3C(C#N)=C(C)N(C)C(C)=C3C#N)cc12,"cell-free assay, competition with immobilised ligand",1 µM,remaining binding,100%
CC(C)(O)[C@H]1CC[C@H](Nc2ccc3ncc(-c4cccc(C(F)(F)F)c4)n3n2)CC1,"enzyme activity, inhibitor",1 µM,remaining activity,107%
Cc1ccc(C(=O)NCc2ccsc2)cc1C#Cc1cn(C(C)C)c2ncnc(N)c12,"enzyme activity, inhibitor",1 µM,activity vs control,45%
O=C(NCCCC1CCCCC1)c1ccc(CNC(=O)c2cnn(-c3ccccc3)c2C(F)(F)F)cc1,"cell-free assay, competition with immobilised ligand",0.1 µM,remaining binding,91%
CC/C(=N\NC(=O)NCc1cccc(O)c1)c1ccc(O)c(C)c1O,"enzyme activity, inhibitor",0.1 µM,inhibition,0.6%
N#CCCc1ccc2c(c1)-c1[nH]c3ccc([N+](=O)[O-])cc3c1CC(=O)N2,cell-free assay,0.5 µM,remaining signal,93.9%
O=C(Nc1cnn(-c2csc(C(=O)NC3COC3)c2)c1)Nc1c(F)cccc1Cl,"enzyme activity, inhibitor",5 µM,remaining activity,96.1%
CNC(=O)c1cc(Oc2ccc(NC(=O)Nc3ccc(Cl)c(C(F)(F)F)c3)cc2)ccn1,"enzyme activity, inhibitor",0.3 µM,inhibition,11%
CN(C)C1CCN(CC#Cc2nn(C3CCCC3)c3nc(NCc4ccccc4)ncc23)C1 (stereo not drawn),"enzyme activity, inhibitor, FRET",1 µM,inhibition,-9%
CSc1nc(C)c(-c2ccnc(Nc3ccc(N4CCOCC4)cc3)c2)[nH]1,"cell-free assay, inhibitor",10 µM,inhibition,-6.3%
COc1cc(Cl)c(C(=O)N[C@@H](CN[C@H]2CC[C@@H](N)CC2)Cc2ccc(C#N)cc2)cc1-c1ccc(CN[C@H](C)c2ccc(C)cc2)o1,"enzyme activity, inhibitor",1 µM,remaining activity,69%
CCCCN(CCCC)C(=O)CN1C[C@@H](c2cc(OC)c3c(c2)OCO3)[C@H](C(=O)O)[C@H]1CC(C)(C)CCC,"cell-free assay, competition with immobilised ligand",1 µM,remaining binding,95.3%
COc1cc2ncnc(Nc3ccc(F)c(Cl)c3)c2cc1OCCCN1CCOCC1,cell-free assay,0.5 µM,remaining signal,94.4%
Cc1cc(NC(=O)c2cccc3cc(-c4cccc5[nH]nc(N)c45)ccc23)ccc1F,"enzyme activity, inhibitor",0.1 µM,activity vs control,103%
CC(C)(C)c1nc(-c2cccc(NS(=O)(=O)c3c(F)cccc3F)c2F)c(-c2ccnc(N)n2)s1,"enzyme activity, inhibitor, radiometric",1 µM,remaining activity,91%
N#CC1(c2ccccn2)CCN(Cc2cc(C(=O)N3CCCC3)c(=O)n3ccccc23)CC1,"cell-free assay, competition with immobilised ligand",1 µM,remaining binding,100%
CS(=O)(=O)CCNCc1ccc(-c2ccc3ncnc(Nc4ccc(OCc5cccc(F)c5)c(Cl)c4)c3c2)o1,cell-free assay,0.5 µM,remaining signal,98.2%
COc1cccc(CNC(=O)c2nc3scc(COCc4ccc(C(=O)O)cc4)c3c(=O)[nH]2)c1,"cell-free assay, competition with immobilised ligand",1 µM,remaining binding,91.3%
CCCS(=O)(=O)Nc1ccc(F)c(C(=O)c2c[nH]c3ncc(-c4ccc(Cl)cc4)cc23)c1F,"enzyme activity, inhibitor",1 µM,inhibition,< 10%
CNC(=O)Nc1ccc2c(c1)CC[C@@]21OC(=O)N(CC(=O)N(Cc2ccc(F)cc2)[C@@H](C)C(F)(F)F)C1=O,"cell-free assay, competition with immobilised ligand",1 µM,remaining binding,100%
O=C1NC(=O)c2cc(Nc3ccc(F)cc3)c(Nc3ccc(F)cc3)cc21,cell-free assay,0.5 µM,remaining signal,96.6%
